Assay [1] has as its target T1, P2Y purinoceptor 12 (Homo sapiens, UniProt Q9H244). In words: Ratio of compound IC50 to thienopyrimidine IC50 for P2Y12 receptor in human platelet rich plasma assessed as inhibition of ADP-induced platelet aggregation by light transmission aggregometry. The gist of the method:
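Human platelet-rich plasma was pre-incubated 5 min at 37 °C with compound across seven concentrations (10 down to 0.156). Aggregation was started with ADP (20, final) and followed by light transmission at 626 nm for 15 min at 37 °C. Duplicate concentration-response data were read at the 15-min end-point. IC50 was divided by the IC50 of the thienopyrimidine reference run on the same plate.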

Assay [2] in a line: Selectivity for human P2Y12 receptor over P2Y1.
A short description of assay [3]: Selectivity for human P2Y12 receptor over P2Y13.
The target in assay [4] is T1, P2Y purinoceptor 12. In words: Ratio of compound IC50 to AZD-6140 IC50 for P2Y12 receptor in human platelet rich plasma assessed as inhibition of ADP-induced platelet aggregation by light transmission aggregometry. The essentials:
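Human platelet-rich plasma was pre-incubated 5 min at 37 °C with compound across seven concentrations (10 down to 0.156). Aggregation was started with ADP (20, final) and followed by light transmission at 626 nm for 15 min at 37 °C. Duplicate concentration-response data were read at the 15-min end-point. IC50 was divided by the IC50 of AZD-6140 run on the same plate.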

The target of assay [5] is T1, P2Y purinoceptor 12. In words: Binding affinity at human recombinant P2Y12 receptor expressed in CHO cells by radioligand binding assay. Format: cell-based. The essentials:
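Washed membranes from CHO cells transfected with synthetic human P2Y12 gene. Compounds as 7-point threefold dilutions, triplicate, 1 h at room temperature. Nonspecific binding defined with 300 nM 2-MeSADP. Filtered, washed with ice-cold Tris pH 7.4. Single-site fit; IC50 converted to Ki by Cheng–Prusoff, geometric mean of n≥2.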

A value given as a limit tells only on which side of the number the result lay.

T1 sequence (Q9H244 whole entry): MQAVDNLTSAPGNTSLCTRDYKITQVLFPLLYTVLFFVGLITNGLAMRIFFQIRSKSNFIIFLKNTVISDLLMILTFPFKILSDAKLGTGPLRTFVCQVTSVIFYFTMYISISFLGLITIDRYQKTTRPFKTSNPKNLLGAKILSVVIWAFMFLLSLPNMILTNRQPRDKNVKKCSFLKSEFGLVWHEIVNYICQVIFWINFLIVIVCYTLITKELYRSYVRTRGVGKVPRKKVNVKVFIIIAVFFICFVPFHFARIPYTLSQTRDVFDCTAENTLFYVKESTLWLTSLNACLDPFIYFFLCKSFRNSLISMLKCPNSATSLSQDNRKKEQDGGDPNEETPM

As for `CCCCCOC(=O)N1CCN(C(=O)[C@H](CCC(=O)O)NC(=O)c2cc(N3CCC(CNCC)CC3)nc(-c3ccccc3)n2)CC1`, the Ratio IC50 amounted to 0.1 at P2Y purinoceptor 12 [1] and 0.7 on P2Y purinoceptor 12 [4]. In addition, the fold change (FC) in assay [2] and in assay [3] was over 340 throughout. Also, at P2Y purinoceptor 12 [5], the Ki stood at 2.2 nM.

With `CCCCCOC(=O)N1CCN(C(=O)[C@H](CCC(=O)O)NC(=O)c2cc(N3CCC(OC)CC3)nc(-c3ccccc3)n2)CC1`, the Ratio IC50 at P2Y purinoceptor 12 [1] amounted to 0.5; on P2Y purinoceptor 12 [4], 1.6. For the same compound, the fold change (FC) in assay [2] and in assay [3] was over 340 each time. Besides, on P2Y purinoceptor 12 [5], the Ki was 5 nM.

For `CCCCCOC(=O)N1CCN(C(=O)[C@H](CCC(=O)O)NC(=O)c2nc(-c3ccccc3)cc(N3CCC(N4CCCC4)CC3)n2)CC1`, the Ratio IC50 was found to be 0.4 at P2Y purinoceptor 12 [1] and 2.4 at P2Y purinoceptor 12 [4]. The fold change (FC) in assay [2] and in assay [3] was over 340 throughout. Besides, the Ki at P2Y purinoceptor 12 [5] came out at 7.4 nM.

Take `CCCCCOC(=O)N1CCN(C(=O)[C@H](CCC(=O)O)NC(=O)c2nc(-c3ccccc3)cc(N3CCC(C(N)=O)CC3)n2)CC1`: the Ratio IC50 at P2Y purinoceptor 12 [1] was found to be 0.4; on P2Y purinoceptor 12 [4], 1.9. Besides, the fold change (FC) in assay [2] and in assay [3] was over 340 each time. In addition, the Ki at P2Y purinoceptor 12 [5] was determined as 3.5 nM.

As for `CCCCCOC(=O)N1CCN(C(=O)[C@H](CCC(=O)O)NC(=O)c2nc(-c3ccccc3)cc(N3CCN(C)CC3)n2)CC1`, the Ratio IC50 on P2Y purinoceptor 12 [1] came to 1.8; at P2Y purinoceptor 12 [4], 8.1. In addition, the fold change (FC) in assay [2] and in assay [3] was over 340 each time. Besides, the Ki at P2Y purinoceptor 12 [5] is 11 nM.

As for `CCCCCOC(=O)N1CCN(C(=O)[C@H](CCC(=O)O)NC(=O)c2cc(OCCCN3CCOCC3)nc(-c3ccccc3)n2)CC1`, the values for the Ratio IC50 at P2Y purinoceptor 12 [1] and at P2Y purinoceptor 12 [4] were 1.4 and 8.3, respectively. Besides, the fold change (FC) in assay [2] and in assay [3] was over 340 each time. In addition, the Ki on P2Y purinoceptor 12 [5] was found to be 2.8 nM.

Turning to `CCCCCOC(=O)N1CCN(C(=O)[C@H](CCC(=O)O)NC(=O)c2nc(OCC3CCNCC3)cc(-c3ccccc3)n2)CC1`, the Ratio IC50 on P2Y purinoceptor 12 [1] came out at 1.7; on P2Y purinoceptor 12 [4], 8.5. The fold change (FC) in assay [2] and in assay [3] was over 340 throughout. Moreover, the Ki on P2Y purinoceptor 12 [5] turned out to be 31 nM.

With `CCCCCOC(=O)N1CCN(C(=O)[C@H](CCC(=O)O)NC(=O)c2cc(N3CCC(CC(=O)N(CC)CC)CC3)nc(-c3ccccc3)n2)CC1`, the Ratio IC50 was 0.6 at P2Y purinoceptor 12 [1] and 3.3 at P2Y purinoceptor 12 [4]. Also, the fold change (FC) in assay [2] and in assay [3] was over 340 each time. Besides, the Ki on P2Y purinoceptor 12 [5] was 3.1 nM.

As for `CCCCCOC(=O)N1CCN(C(=O)[C@H](CCC(=O)O)NC(=O)c2cc(N3CCN(C(N)=O)CC3)nc(-c3ccccc3)n2)CC1`, the Ratio IC50 on P2Y purinoceptor 12 [1] stood at 0.2; on P2Y purinoceptor 12 [4], 0.8. Moreover, the fold change (FC) in assay [2] and in assay [3] was over 340 in each case. Besides, the Ki at P2Y purinoceptor 12 [5] turned out to be 1.2 nM.

Take `CCCCCOC(=O)N1CCN(C(=O)[C@H](CCC(=O)O)NC(=O)c2cc(N3CCOCC3)nc(-c3ccccc3)n2)CC1`: the Ratio IC50 at P2Y purinoceptor 12 [1] turned out to be 2; at P2Y purinoceptor 12 [4], 7.9. Besides, the fold change (FC) in assay [2] and in assay [3] was over 340 each time. For the same compound, on P2Y purinoceptor 12 [5], the Ki was found to be 1 nM.

Turning to `CCCCCOC(=O)N1CCN(C(=O)[C@H](CCC(=O)O)NC(=O)c2nc(-c3ccccc3)cc(N3CCC(OCCOC)CC3)n2)CC1`, the Ratio IC50 at P2Y purinoceptor 12 [1] was 1.2; on P2Y purinoceptor 12 [4] it was 5.3. Besides, the fold change (FC) in assay [2] and in assay [3] was over 340 each time. The Ki at P2Y purinoceptor 12 [5] was found to be 7.1 nM.

Consider `CCCCCOC(=O)N1CCN(C(=O)[C@H](CCC(=O)O)NC(=O)c2cc(N3CCC(N)CC3)nc(-c3ccccc3)n2)CC1`, for which the Ratio IC50 on P2Y purinoceptor 12 [1] amounted to 0.2; on P2Y purinoceptor 12 [4], 0.5. The fold change (FC) in assay [2] and in assay [3] was over 340 in each case. Moreover, the Ki on P2Y purinoceptor 12 [5] is 0.69 nM.

Consider `CCCCCOC(=O)N1CCN(C(=O)[C@H](CCC(=O)O)NC(=O)c2cc(N3CCC(C(=O)N4CCC4)CC3)nc(-c3ccccc3)n2)CC1`, for which the values for the Ratio IC50 at P2Y purinoceptor 12 [1] and at P2Y purinoceptor 12 [4] were 0.04 and 0.3, respectively. Moreover, the fold change (FC) in assay [2] and in assay [3] was over 340 throughout. The Ki on P2Y purinoceptor 12 [5] worked out at 0.83 nM.

For the compound `CCCCCOC(=O)N1CCN(C(=O)[C@H](CCC(=O)O)NC(=O)c2cc(NCC3CCNC3)nc(-c3ccccc3)n2)CC1` (stereo not given in full), the Ratio IC50 at P2Y purinoceptor 12 [1] stood at 0.5; at P2Y purinoceptor 12 [4], 2.3. In addition, the fold change (FC) in assay [2] and in assay [3] was over 340 each time. Further, the Ki at P2Y purinoceptor 12 [5] is 4.1 nM.

Regarding `CCCCCOC(=O)N1CCN(C(=O)[C@H](CCC(=O)O)NC(=O)c2nc(-c3ccccc3)cc(N3CCC(CCN4CCCC4)CC3)n2)CC1`, the Ratio IC50 was determined as 0.4 on P2Y purinoceptor 12 [1] and 1.7 on P2Y purinoceptor 12 [4]. In addition, the fold change (FC) in assay [2] and in assay [3] was over 340 each time. On P2Y purinoceptor 12 [5], the inhibition constant Ki came to 4.2 nM.

On to `CCCCCOC(=O)N1CCN(C(=O)[C@H](CCC(=O)O)NC(=O)c2cc(OCC3CCN(C)CC3)nc(-c3ccccc3)n2)CC1`, for which the results for the Ratio IC50 on P2Y purinoceptor 12 [1] and on P2Y purinoceptor 12 [4] were 0.5 and 3.7, respectively. Besides, the fold change (FC) in assay [2] and in assay [3] was over 340 in each case. Further, the Ki on P2Y purinoceptor 12 [5] stood at 5.7 nM.

`CCCCOC(=O)N1CCN(C(=O)[C@H](CCC(=O)O)NC(=O)c2cc(N3CCC(C(=O)N(CC)CC)CC3)nc(-c3ccccc3)n2)CC1`: the Ratio IC50 on P2Y purinoceptor 12 [1] was determined as 0.1; at P2Y purinoceptor 12 [4], 0.6. The fold change (FC) in assay [2] and in assay [3] was over 340 in each case. The Ki on P2Y purinoceptor 12 [5] came out at 0.79 nM.

Regarding `CCCCCOC(=O)N1CCN(C(=O)[C@H](CCC(=O)O)NC(=O)c2cc(NCCOC)nc(-c3ccccc3)n2)CC1`, the Ratio IC50 was 0.5 at P2Y purinoceptor 12 [1] and 2.2 at P2Y purinoceptor 12 [4]. Also, the fold change (FC) in assay [2] and in assay [3] was over 340 in each case. Moreover, the Ki on P2Y purinoceptor 12 [5] turned out to be 1.2 nM.

On to `CCCCOC(=O)N1CCN(C(=O)[C@H](CCC(=O)O)NC(=O)c2cc(OCC3CCNCC3)nc(-c3ccccc3)n2)CC1`, for which the values for the Ratio IC50 at P2Y purinoceptor 12 [1] and on P2Y purinoceptor 12 [4] were 0.3 and 1, respectively. The fold change (FC) in assay [2] and in assay [3] was over 340 in each case. In addition, the Ki on P2Y purinoceptor 12 [5] amounted to 16 nM.

Regarding `CCCCCOC(=O)N1CCN(C(=O)[C@H](CCC(=O)O)NC(=O)c2cc(N3CCN(CCOC)CC3)nc(-c3ccccc3)n2)CC1`, the Ratio IC50 at P2Y purinoceptor 12 [1] was 0.3; at P2Y purinoceptor 12 [4], 1.5. In addition, the fold change (FC) in assay [2] and in assay [3] was over 340 each time. Also, on P2Y purinoceptor 12 [5], the Ki is 2.3 nM.

For `CCCCCOC(=O)N1CCN(C(=O)[C@H](CCC(=O)O)NC(=O)c2nc(-c3ccccc3)cc(N3CCC(C(=O)N(CC)CC)CC3)n2)CC1`, the Ratio IC50 was 0.4 at P2Y purinoceptor 12 [1] and 1.5 on P2Y purinoceptor 12 [4]. The fold change (FC) in assay [2] and in assay [3] was over 340 throughout. Moreover, the Ki at P2Y purinoceptor 12 [5] was 3.6 nM.

For `CCCCCOC(=O)N1CCN(C(=O)[C@H](CCC(=O)O)NC(=O)c2nc(-c3ccccc3)cc(N3CCC(N4CCOCC4)CC3)n2)CC1`, the Ratio IC50 at P2Y purinoceptor 12 [1] is 0.8; at P2Y purinoceptor 12 [4], 3.9. Besides, the fold change (FC) in assay [2] and in assay [3] was over 340 in each case. Moreover, the Ki on P2Y purinoceptor 12 [5] amounted to 5.9 nM.

Take `CCCCCOC(=O)N1CCN(C(=O)[C@H](CCC(=O)O)NC(=O)c2cc(N3CCNCC3)nc(-c3ccccc3)n2)CC1`: the Ratio IC50 on P2Y purinoceptor 12 [1] worked out at 0.3; at P2Y purinoceptor 12 [4], 1.4. For the same compound, the fold change (FC) in assay [2] and in assay [3] was over 340 each time. Also, on P2Y purinoceptor 12 [5], the Ki is 2 nM.

Consider `CCCCCOC(=O)N1CCN(C(=O)[C@H](CCC(=O)O)NC(=O)c2cc(N3CCC(CC(=O)NC)CC3)nc(-c3ccccc3)n2)CC1`, for which the Ratio IC50 at P2Y purinoceptor 12 [1] stood at 0.2; at P2Y purinoceptor 12 [4] it was 1.2. Also, the fold change (FC) in assay [2] and in assay [3] was over 340 in each case. In addition, the Ki on P2Y purinoceptor 12 [5] turned out to be 0.9 nM.

Turning to `CCCCOC(=O)N1CCN(C(=O)[C@H](CCC(=O)O)NC(=O)c2cc(OCCOC)nc(-c3ccccc3)n2)CC1`, the Ratio IC50 at P2Y purinoceptor 12 [1] came to 1; on P2Y purinoceptor 12 [4], 3.7. Moreover, the fold change (FC) in assay [2] and in assay [3] was over 340 throughout. Besides, at P2Y purinoceptor 12 [5], the Ki stood at 12 nM.

In the case of `CCCCCOC(=O)N1CCN(C(=O)[C@H](CCC(=O)O)NC(=O)c2cc(N3CCC(CCN)CC3)nc(-c3ccccc3)n2)CC1`, the Ratio IC50 came out at 0.1 at P2Y purinoceptor 12 [1] and 0.4 at P2Y purinoceptor 12 [4]. For the same compound, the fold change (FC) in assay [2] and in assay [3] was over 340 each time. Besides, the Ki on P2Y purinoceptor 12 [5] came out at 2.7 nM.

For `CCCCCOC(=O)N1CCN(C(=O)[C@H](CCC(=O)O)NC(=O)c2cc(N3CCN(C)CC3)nc(-c3ccccc3)n2)CC1`, the Ratio IC50 came to 0.3 at P2Y purinoceptor 12 [1] and 1.3 at P2Y purinoceptor 12 [4]. In addition, the fold change (FC) in assay [2] and in assay [3] was over 340 each time. The Ki on P2Y purinoceptor 12 [5] is 2.7 nM.

The Ki is a dissociation constant, usually derived from enzyme kinetics or from competition with a known ligand.

Source of the values: ChEMBL document CHEMBL1156077, “Piperazinyl-glutamate-pyrimidines as potent P2Y12 antagonists for inhibition of platelet aggregation” (Bioorg Med Chem Lett, 2009).
